Positions of bridges follow the written chain, without caps; N, C: chain ends. Non-standard residues stand in square brackets, D forms with d. Residues, ends and D or L forms follow the SMILES beside them. Nle = CCCC[C@H](N)C(=O)O
Columns and labels:
[1] = target: bradykinin receptors (BRs); assay: Radioligand competition assay using [3H]BK in rat brain membranes; type: binding; conditions: for BR, [3H]BK IC50 / BR, [3H]BK Log[IC50] / IC50: rat brain membranes, pH 6.8, [3H]BK; for BR, [3H]BK Log[IC50]: logarithmic value (negative); for IC50: read-out: BR, [3H]BK IC50
Outline: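 Competitive binding against [3H]BK in rat brain membranes at pH 6.8. Non-specific binding was defined with 10 μM kallidin. Data came from at least two independent experiments run in duplicate. IC50 was derived by nonlinear least-squares regression and also reported as a logarithmic value.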

Metabolic stability = type: in vitro ADME; conditions: rat, plasma

| half-life (Metabolic stability) [h] | Compound | BR, [3H]BK IC50 [1] | BR, [3H]BK Log[IC50] [1] | IC50 [1] [nM] | other results |
| --- | --- | --- | --- | --- | --- |
| – | H-c^1,5(-cisCH=CH-)[Ala-Lys-Pro-Lys-Ala]-Lys-OH (AKPKA; not fully specified; cis-CH=CH- dicarba bridge 1,5; C-terminal Lys; printed: Ala-Lys-Pro-Lys-Ala) [ligand 2] | no competition | – | – | – |
| – | H-c^1,5(-CH2CH2-)[Ala-Lys-Pro-Lys-Ala]-Lys-OH (AKPKA; not fully specified; -CH2CH2- dicarba bridge 1,5; C-terminal Lys; printed: Ala-Lys-Pro-Lys-Ala) [ligand 3] | no competition | – | – | – |
| – | c^N,5[Leu-Arg-Ile-Arg-Glu]-Lys-OH (LRIREK-OH; lactam N-5; SMILES CC[C@H](C)[C@@H]1NC(=O)[C@H](CCCNC(=N)N)NC(=O)[C@H](CC(C)C)NC(=O)CC[C@@H](C(=O)N[C@@H](CCCCN)C(=O)O)NC(=O)[C@H](CCCNC(=N)N)NC1=O) [ligand 7] | – | −5.82+0.09 | 1510 | reduction of affinity at the BRs (fold) ([1]; compared with linear ligand 4): 22 fold |
| > 5 | CC[C@H](C)[C@@H]1NC(=O)[C@H](CCCNC(=N)N)NC(=O)[C@H](CC(C)C)NC(=O)[C@H](Cc2ccccc2)NC(=O)CC[C@@H](C(=O)N[C@@H](CCCCN)C(=O)O)NC(=O)[C@H](CCCNC(=N)N)NC1=O [ligand 5, c^N,6[Phe-Leu-Arg-Ile-Arg-Glu]-Lys-OH] (FLRIREK-OH; lactam N-6 (inferred)) | – | – | – | – |
| < 1 | CCCC[C@H](NC(=O)[C@H](CCCCN)NC(=O)[C@@H]1CCCN1C(=O)[C@H](CCCCN)NC(=O)[C@@H](N)CCCC)C(=O)N[C@@H](CCCCN)C(=O)O [ligand 1, H-Nle-Lys-Pro-Lys-Nle-Lys-OH] (H-[Nle]KPK[Nle]K-OH) | – | – | – | – |
| – | c^N,6[Lys-Leu-Arg-Ile-Arg-Glu]-Lys-OH (KLRIREK-OH; lactam N-6; SMILES CC[C@H](C)[C@@H]1NC(=O)[C@H](CCCNC(=N)N)NC(=O)[C@H](CC(C)C)NC(=O)[C@H](CCCCN)NC(=O)CC[C@@H](C(=O)N[C@@H](CCCCN)C(=O)O)NC(=O)[C@H](CCCNC(=N)N)NC1=O) [ligand 6] | – | −6.52+0.15 | 302 | – |
